# Data reported in PubChem BioAssay AID624268 (The Scripps Research Institute Molecular Screening Center, 2012).
# Out of some 360,000 compounds screened, about 1,500 (0.42%) were called active. Shown is part of a subset that was picked to be rich in actives. Values without a mark were called inactive.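 The calls were made as follows: active = inhibition above a per-plate cutoff of the control wells' mean inhibition plus 3 SD (cut at about 5.5% in these data); inactive = the rest.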
# Tested on: methionyl-tRNA synthetase (Trypanosoma brucei brucei)
# Experiment: T. brucei MetRS inhibitors, primary screen, biochemical, luminescence (AID 624268);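 also: 0% = DMSO wells median and 100% = median of wells with control inhibitor compound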
# Settings: purified T. brucei MetRS, ATP depletion, Kinase-Glo luminescence; at 11.9 µM; active compounds read high
# How it was run: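 Test system: purified T. brucei MetRS enzyme. Also added: ATP, methionine and E. coli bulk tRNA substrates. Compound: 11.9 µM single point. Schedule: 15 min enzyme-compound preincubation, 2 h reaction, 10 min detection, 25 °C. Signal: luciferase luminescence of residual ATP, Kinase-Glo. Evaluation: percent inhibition versus plate control medians. Controls: DMSO wells, low control.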
row,SMILES,inhibition
1,COc1ccc(C2CC(c3ccc(Cl)cc3Cl)Nc3nc(N)nn32)cc1OC (stereo unspecified),9.33% (active)
2,Cc1ccc(CCCOC(=O)C[N+]2(C)CCCC2)cc1,-0.15%
3,CSc1ncccc1C(=O)NCC(c1ccco1)N1CCCCC1 (stereo unspecified),0.26%
4,Cc1oc(CC(C)C)c(CN2CCCC2)c1C(=O)O,-0.29%
5,CC1(C(=O)NS(=O)(=O)c2ccccc2)CCN1C(=O)C1CCCCC1 (stereo unspecified),-0.08%
6,c1ccc(-c2ccc3c(c2)NC(C2Nc4cc(-c5ccccc5)ccc4O2)O3)cc1 (stereo unspecified),-0.77%
7,CCN(CC(=O)NCCc1ccccc1)S(=O)(=O)c1ccccc1,1.61%
8,COC(=O)[C@@]12C[C@@H](CC(=O)N3CCC(c4ccccc4)CC3)C(=O)N(Cc3ccccc3)C1=CCC(C)(C)C2,-0.7%
9,COc1ccc(NC(=O)CN(C)C(=O)c2n[nH]c3ccccc23)cc1,-0.44%
10,CN(CC(=O)NCCc1ccc(S(N)(=O)=O)cc1)CC(=O)Nc1ccc(Cl)cc1,-0.04%
11,CCCCCn1nnnc1C1c2ccccc2C(=O)N1Cc1ccco1 (stereo unspecified),-0.27%
12,O=C(c1ccc(NS(=O)(=O)c2ccc3[nH]c(=O)[nH]c3c2)cc1)N1CCCCC1,-0.5%
13,COc1ccc(-n2c(SCC(=O)NCc3ccco3)nnc2-c2c[nH]c3ccccc23)cc1,6.44% (active)
14,O=S(=O)(c1ccc(Cl)cc1)c1nc(-c2ccccc2F)oc1NCCN1CCOCC1,-0.33%
15,O=C(/C=C(O)/C=C/c1ccc(O)cc1)/C=C/c1ccc(O)cc1,-0.28%
16,CC(C)(C)c1ccc(/C=C2\SC(=O)N=C2N)cc1,19.9% (active)
17,COc1ccc(C)cc1-n1nnnc1SCc1nc2ccccc2c(=O)[nH]1,0.31%
18,O=C(NCc1cc(C(F)(F)F)cc(C(F)(F)F)c1)C1CC(c2cccc(F)c2)=NO1 (stereo unspecified),-0.13%
19,NC1=NC(=O)S/C1=C\c1ccc(O)cc1,22.9% (active)
20,Cn1c(=O)c2c(nc(N3CCOCC3)n2CCNC2=NCCC2)n(C)c1=O,0.1%
21,CCOC(=O)CN(C(=O)CN1CCOCC1)c1ccc(Br)cc1,-1.11%

row,SMILES,inhibition
1,N#CCc1c[nH]c2ccc([N+](=O)[O-])cc12,-0.24%
2,CCOc1ccc(C(C(=O)NC2CCCC2)N(C(=O)c2snc(C(N)=O)c2N)C2CCCC2)cc1 (stereo unspecified),-0.03%
3,Cc1ccc(OCCOCCOc2ccc(Br)cc2/C=N\NC(=O)c2ccncc2)cc1,0.03%
4,CCn1c(CSCc2c(Cl)cccc2Cl)n[nH]c1=S,0.37%
5,C[N+](C)(C)CCOP(=O)([O-])OC[C@H](O)CO,-0.22%
6,Cc1cccc(C)c1-n1nnnc1C(CCc1ccccc1)N1CCN(C/C=C/c2ccccc2)CC1 (stereo unspecified),-1%
7,CSc1nsc(NC(=O)Nc2ccccc2)n1,19.9% (active)
8,C=CCSc1nsc(NC(=O)Nc2cccc(C(C)=O)c2)n1,-1.33%
9,CCN1CCCC1CNC(=O)Cn1cnc2ccc(S(=O)(=O)N3CCC(C)CC3)cc2c1=O (stereo unspecified),-0.14%
10,CCOc1ccc(NC(=O)N2CC=C(n3c(=O)[nH]c4ccccc43)CC2)cc1,-0.02%
11,COc1cc(C2C(C#N)=C(C)NC3=C2C(=O)CC(C)(C)C3)ccc1O (stereo unspecified),-1.19%
12,C[C@H]1CN(c2ccc(Br)cc2)C(=O)[C@@H]1CC(=O)Nc1ccc(Br)cc1,-0.7%
13,O=C(NNC(=O)c1ccc(Cl)cc1Cl)c1cccs1,-0.62%
14,COc1ccc(-n2c(SCC(=O)NCc3cccs3)nnc2-c2ccoc2C)cc1,-0.5%
15,O=C(N[C@H]1CC[C@H](CC(=O)N2CCCCC2)O[C@@H]1CO)c1cccc(F)c1,-0.31%
16,CCc1cccc(CC)c1NC(=O)COc1ccccc1C(=O)c1cc(C#N)c(=O)n(C2CCCCC2)c1,0.13%
17,O=C(/C=C/c1cccs1)c1cc(Cl)ccc1OC(=O)N1CCOCC1,-0.94%
18,Cn1c(N)c(C(=O)COC(=O)c2cccc(S(=O)(=O)N3CCOCC3)c2)c(=O)n(C)c1=O,0.03%
19,COC(=O)CN1C(=S)N(c2ccccc2)C(=O)C1CC(=O)Nc1ccc(Cl)cc1 (stereo unspecified),12% (active)
20,CC1(c2cccc([N+](=O)[O-])c2)CC(C)(C)N(C(=O)c2ccccc2)c2ccccc21 (stereo unspecified),0.07%
21,Cc1cc(C)cc(OCC(=O)NNC(=O)CCN2C(=O)c3ccccc3C2=O)c1,0.2%

row,SMILES,inhibition
1,O=C(CSc1nnc(-c2c[nH]c3ccccc23)o1)c1ccccc1,0.1%
2,O=C(Nc1ccccc1Cl)/C(Cl)=C(\Cl)S(=O)c1ccccc1 (stereo unspecified),-0.49%
3,C/C(=N\Nc1nc2ccccc2[nH]1)c1cccs1,2.21%
4,CCC(C(=O)Nc1ccc(C(C)C)cc1)c1ccccc1 (stereo unspecified),0.33%
5,NC(=O)c1ccc(-c2csnn2)cc1,-0.49%
6,CN1CCN(S(=O)(=O)c2ccc3[nH]cc(C(=O)O)c(=O)c3c2)CC1,1.71%
7,COc1ccc(OC)c(NC(=O)C2(C)CCN2C(=O)Cc2ccccc2)c1 (stereo unspecified),-0.17%
8,Cn1nc(C(F)(F)F)c(-c2ccc(F)cc2)c1NC(=O)CSCC(=O)O,-1.21%
9,CCOC(=O)c1sc(NC(=O)CSc2nc(O)c(Cc3ccccc3)c(=O)[nH]2)nc1C,-1.03%
10,CCO[C@H]1OC(C(=O)Nc2ccccc2)=C[C@@H](C2CC2)[C@@H]1CCCO,-0.28%
11,Brc1ccc(-c2nn[nH]n2)cc1,0.2%
12,O=C(Cc1ccc(S(=O)(=O)N2CCOCC2)s1)NCCC(c1ccccc1)c1ccccc1,-0.24%
13,CCOc1ccc(NC(=O)CC2C(=O)N(c3ccccc3)C(=O)N2CCOC)cc1 (stereo unspecified),0.31%
14,CCOc1ccccc1C1CC(c2ccc(Cl)cc2)Nc2nc(N)nn21 (stereo unspecified),0.5%
15,O=C(Nc1ccccc1)c1ccccc1Br,0.92%
16,COc1ccccc1OCC(=O)Nc1c2c(nn1-c1ccc(F)cc1)CS(=O)(=O)C2,0.18%
17,CC(C)(C)c1ccc(S(=O)(=O)NC(=O)C2(C)CCN2C(=O)CC2CC2)cc1 (stereo unspecified),-0.1%
18,Oc1[nH]c2ccc(Br)cc2c1N=Nc1nn[nH]n1,5.61% (active)
19,CC(=N\NC(=O)c1cc(Br)ccc1O)/C(=N/O)C(=O)Nc1ccccc1,7.43% (active)
20,O=C(Nc1cccc([N+](=O)[O-])c1)N1CCc2ccccc2C1,7.11% (active)
21,NC(=S)NN=Cc1ccc(OC(=O)COc2cc(Cl)c(Cl)cc2Cl)cn1,0.02%

row,SMILES,inhibition
1,c1ccc2cc3[nH]c(CN4CCCCC4)nc3cc2c1,7.35% (active)
2,COC(=O)CCSc1cc([N+](=O)[O-])cc2c1c(C1OCCS1)nn2-c1ccccc1 (stereo unspecified),-0.2%
3,C/C(=N/NC(=O)c1cc(Cl)ccc1O)C12CC3CC(CC(C3)C1)C2,-0.58%
4,Cc1ccc(S(=O)(=O)c2c[nH]c3ccc(C)cc3c2=O)cc1,8.92% (active)
5,Cc1cccc(C)c1N1C(=O)CN(Cc2ccccc2)C1=S,-1%
6,CCCCCCCC[n+]1cccc(C(=O)N2c3c(nc(N)[nH]c3=O)NC(C)C2C)c1 (stereo unspecified),14.2% (active)
7,Cc1ccnc2nc(C(=O)OCC(=O)N(CC(C)C)CC(C)C)nn12,-0.19%
8,CC(C)CCNC(=O)C1CCCN(S(=O)(=O)c2ccc(F)cc2)C1 (stereo unspecified),-0.46%
9,O=C(NNc1cc(Cl)cc(Cl)c1)c1c(F)cccc1Cl,45.1% (active)
10,CCCCc1nnc(NC(=O)CS(=O)(=O)Cc2ccccc2)s1,-0.35%
11,CCNC(=O)CC1C(=O)N(c2ccc(OC)cc2)C(=O)N1CCOC (stereo unspecified),-0.58%
12,CCn1c(SCC(=O)N/N=C/C=C/c2ccccc2[N+](=O)[O-])nnc1-c1ccccc1,0.33%
13,CCCn1nc(C(=O)NNC(=O)CSCC(=O)Nc2cc(C)on2)c2ccccc2c1=O,-0.27%
14,COCCN1C(=O)N(c2ccc(Cl)cc2)C(=O)C1CC(=O)Nc1cc(OC)cc(OC)c1 (stereo unspecified),0.28%
15,CCO[C@@H]1OC(C(=O)NCc2nc3ccccc3[nH]2)=C[C@H](C2CCCCC2)[C@H]1CCCO,15.3% (active)
16,Fc1ccc(NC(=S)N2CCc3[nH]c4ccccc4c3C2)cc1,9.22% (active)
17,CCCNS(=O)(=O)c1ccc2c(c1)CCCN2C(C)=O,-0.19%
18,CCO[C@H]1OC(C(=O)O)=C[C@@H](C2CCCCC2)[C@@H]1CCCO,-0.27%
